We go through one compound from article PMC5198968 (Cancer Science, 2016).

Series [1] concerns Japanese patients with advanced hepatocellular carcinoma. The experiment in a line: Phase I dose escalation: dose-limiting toxicities and maximum tolerated dose. It is filed as in vivo, human. In a few lines:
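Doses started at 150 mg b.i.d. (group I) or 100 mg b.i.d. (group II) and escalated to 200 mg, with 3–9 patients per level. DLTs were drug-related AEs in cycle 1: grade 4 neutropenia lasting ≥8 days, febrile neutropenia or thrombocytopenia, most non-hematological grade ≥3 events, or defined liver-enzyme or bilirubin rises. Escalation required DLT incidence <33.3% (0/3, 1/6, 2/9). Twelve patients were added at the MTD.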

Series [2] is described as follows: Pharmacokinetics in plasma and urine. It is filed as in vivo, human. Particulars: for half-life: human, plasma, oral, t ½,ss, gMean (gCV%). In a few lines:
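Oral dosing twice daily, at 100, 150 or 200 mg depending on group. Blood was drawn predose and 1, 2, 3, 4, 6, 8, 10 and 24 h postdose on cycle 1 day 15, plus predose and 2 h postdose on cycle 2 days 1 and 15. Urine was collected over 24 h on cycle 1 day 15 and stored at −20°C or below. Analysis was by LC-MS/MS, with non-compartmental parameters, in treated patients with an evaluable PK end-point.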

In series [3] the test system is patients with advanced solid tumors. Particulars: phase I studies in advanced solid tumors; cited from earlier work.
The mark [4] stands for this setting: 200 mg b.i.d., expansion cohort.
Setting [5] is: dose-normalized AUC at steady state.

“Also recorded” adds a separate entry of the source.

The term half-life denotes how long it takes for the measured level to halve. Take `COC(=O)c1ccc2c(c1)NC(=O)/C2=C(\Nc1ccc(N(C)C(=O)CN2CCN(C)CC2)cc1)c1ccccc1` [nintedanib]: the “DLT of grade 3 diarrhea” value in series [1] (setting [4]) is recorded as “one patient in group I”. In series [1] (setting [4]), the “DLT of grade 3 drug-induced liver injury” value is “one patient in each group”. For the same compound, in series [1] (200 mg b.i.d., including expansion cohort, of 19 patients), the “Patients who experienced a DLT” value is on record as “three”. In addition, the “Maximum tolerated dose (MTD)” value in series [1] (both groups (mild and moderate liver impairment), oral, 28-day cycles) is reported as 200 mg b.i.d. Further, in series [1] (group I (150, 200 mg b.i.d.) and group II (100, 150, 200 mg b.i.d.), dose escalation), the “DLT during the MTD period (cycle 1)” value was “No dose‐limiting toxicities were reported; also recorded: No patient experienced a DLT”. For the same compound, the “Time at which plasma concentrations reached their maximum” value in series [2] (after multiple oral dose administration at steady state) was in the range of 3 to 4 h. Besides, the “Correlation between nintedanib exposure (AUCτ,ss,norm) and AST or ALT levels” value in series [2] (days 1–22 of cycle 1) is “no clear correlation”. Also, the “Increase in AUCτ,ss,norm, Child–Pugh score 7 versus score 5 or 6” value in series [2] (setting [5]) is reported as 37%. Further, the “Increase in AUCτ,ss,norm, group II versus group I” value in series [2] (setting [5]) worked out at 26%. Also, the half-life in series [2] (100 mg, Group II (moderate liver impairment), 100 mg b.i.d., n = 2, steady state) was 41.6 h; in series [2] (150 mg, Group I (mild liver impairment), 150 mg b.i.d., n = 3, steady state), 23.6 h; in series [2] (150 mg, Group II (moderate liver impairment), 150 mg b.i.d., n = 3, steady state), 14.6 h; in series [2] (200 mg, Group I (mild liver impairment), 200 mg b.i.d., n = 9, steady state), 16.6 h; in series [2] (200 mg, Group II (moderate liver impairment), 200 mg b.i.d. (n = 7), steady state) it was 17.7 h. In addition, in series [2] (over 24 hours after dosing at steady state), the “Administered dose recovered in the urine” value is 0.49–0.66%. Further, in series [2] (two patients in group I, 200 mg b.i.d. cohort), the “AUCτ,ss of individual patients with high exposure” value came out at 5700 ng·h/mL. Further, the “Primary DLT” value in series [3] is recorded as “elevated liver enzymes”.
